≈ marks a conversion by molar mass, not a printed value.
Experiments:
[1] = test system: K. pneumoniae N11-2218; test: MIC; assay type: cell-based; conditions: meropenem alone; K. pneumoniae N11-2218 (CRE)
Method in brief: (§1)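 Checkerboard microdilution with 8 concentrations each of meropenem and test compound in serial ½ dilutions, run in duplicate, and the mean was used. MIC was the lowest concentration with no growth. Each FIC was the concentration in the presence of the co-compound in a no-growth well divided by that compound's MIC; the FIC index is the sum of the two FICs.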

[2] = test system: E. coli BW25113; test: MIC; assay type: cell-based; conditions: Escherichia coli
Method in brief: as §1

[3] = test system: NDM-1-positive K. pneumoniae N11-2218; test: Mouse systemic infection, organ bacterial load; assay type: in vivo, CD1 mice; conditions: s.c., spleen burden 48 h after infection
Method in brief: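 Female CD1 mice, 7–9 weeks, infected i.p. with 2×10⁶ cfu K. pneumoniae N11-2218. Treated s.c. 30 minutes post infection with test compound, meropenem, their combination, or PBS. Euthanized at 48 h; spleen and liver were homogenized in PBS, serially diluted and plated on Brilliant Green agar for cfu counts.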

[4] = test system: NDM-1-positive K. pneumoniae N11-2218; test: Mouse lethal systemic infection, survival; assay type: in vivo, CD1 mice; conditions: meropenem (10 mg/kg) alone or AMA (30 mg/kg) alone, single s.c. dose
Method in brief: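 Female CD1 mice, 7–9 weeks, randomized 5 per cage. Infected i.p. with 5×10⁷ cfu K. pneumoniae N11-2218. A single s.c. dose was given 30 minutes post infection: meropenem 10 mg/kg, test compound 30 mg/kg, their combination, or PBS. Mice were monitored for endpoint until day 4. Preparation, infection and processing were done by two independent investigators for blinding.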

C[C@@H](O)[C@H]1C(=O)N2C(C(=O)O)=C(S[C@@H]3CN[C@H](C(=O)N(C)C)C3)[C@H](C)[C@H]12 [meropenem]
MIC [1]: 32 µg/mL (≈ 83.4 µM)
MIC [2]: 0.008 to 0.016 µg/mL (≈ 0.0209 to 0.0417 µM)
Response of infection to meropenem monotherapy [3]: resistant to meropenem monotherapy at doses below 50 mg/kg
Prevention of lethal infection by monotherapy [4]: unable to prevent lethal infection
